Consider three compounds from ChEMBL document CHEMBL1671631, “Staphylococcus aureus PBP4 is essential for beta-lactam resistance in community-acquired methicillin-resistant strains” (2008).

≈ marks a conversion by molar mass, not a printed value.

Assay [1] has as its system Staphylococcus aureus. The assay can be described thus: Antimicrobial activity against wild type community-acquired methicillin-resistant Staphylococcus aureus MW2 serotype USA400 by microdilution method. Format: functional. Summed up:
(§1)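 Broth microdilution MIC per CLSI guidelines, inoculum 5 x 10^5 CFU/ml, confirmed by plating serial dilutions. Run in triplicate; three independent clones per mutant. Reported as the median of at least three independent experiments. MBC: clear wells plated onto drug-free tryptic soy agar, 37°C, 24 and 48 h. pEPSA5-carrying strains tested with and without xylose, no chloramphenicol.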

For assay [2], the system named is Staphylococcus aureus. The assay is described as follows: Antimicrobial activity against community-acquired pbp3-deficient Staphylococcus aureus MW2 serotype USA400 by microdilution method. It counts as functional. The procedure, abridged: as §1
For orientation: Dilution methods test growth across graded concentrations, often in twofold steps.

Assay [3] relates to Staphylococcus aureus. The assay can be described thus: Antimicrobial activity against community-acquired pbp4-deficient Staphylococcus aureus MW2 serotype USA400 by microdilution method. Format: functional. The procedure, abridged: as §1
Assay [4] has as its system Staphylococcus aureus. The assay is described as follows: Antimicrobial activity against community-acquired pbp3/4-deficient Staphylococcus aureus MW2 serotype USA400 by microdilution method. Format: functional. The procedure, abridged:
as §1

In assay [5] the test system is Staphylococcus aureus. The assay is described as follows: Antimicrobial activity against community-acquired pbp4::pbp4-deficient Staphylococcus aureus MW2 serotype USA400 by microdilution method. Format: functional. The procedure, abridged: as §1
Assay [6] concerns Staphylococcus aureus. The assay is described as follows: Antimicrobial activity against wild type community-acquired methicillin-resistant Staphylococcus aureus MW2 ex serotype USA400 by microdilution method. Format: functional. The procedure, abridged: (§2)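 Broth microdilution MIC per CLSI guidelines, inoculum 5 x 10^5 CFU/ml, confirmed by plating serial dilutions. Run in triplicate; three independent clones per mutant. Reported as the median of at least three independent experiments.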

The subject of assay [7] is Staphylococcus aureus. The assay is described as follows: Antimicrobial activity against community-acquired pbp3-deficient Staphylococcus aureus MW2 ex serotype USA400 by microdilution method. It counts as functional. Summed up: as §2
In assay [8] the test system is Staphylococcus aureus. The assay is described as follows: Antimicrobial activity against community-acquired pbp4-deficient Staphylococcus aureus MW2 ex serotype USA400 by microdilution method. Format: functional. The procedure, abridged: as §1
Assay [9] relates to Staphylococcus aureus. The assay can be described thus: Antimicrobial activity against community-acquired pbp3/4-deficient Staphylococcus aureus MW2 ex serotype USA400 by microdilution method. Format: functional. The procedure, abridged: as §1
Assay [10] concerns Staphylococcus aureus. The assay is described as follows: Antimicrobial activity against wild type community-acquired methicillin-resistant Staphylococcus aureus USA300 by microdilution method. Format: functional. The procedure, abridged:
as §1

The test system of assay [11] is Staphylococcus aureus. The assay can be described thus: Antimicrobial activity against community-acquired pbp4-deficient Staphylococcus aureus USA300 by microdilution method. Format: functional. Summed up: as §1
Assay [12] deals with Staphylococcus aureus. The assay is described as follows: Antimicrobial activity against community-acquired pbp4::pbp4-deficient Staphylococcus aureus USA300 by microdilution method. Format: functional. Summed up: as §1
Assay [13] has as its system Staphylococcus aureus. The assay is described as follows: Antimicrobial activity against wild type hospital-acquired methicillin-resistant Staphylococcus aureus COL serotype USA500 by microdilution method. It counts as functional. The procedure, abridged:
as §1

For assay [14], the system named is Staphylococcus aureus. The assay can be described thus: Antimicrobial activity against hospital-acquired pbp3-deficient Staphylococcus aureus COL serotype USA500 by microdilution method. It counts as functional. Summed up:
as §1

For assay [15], the system named is Staphylococcus aureus. The assay is described as follows: Antimicrobial activity against hospital-acquired pbp4-deficient Staphylococcus aureus COL serotype USA500 by microdilution method. It counts as functional. The procedure, abridged: as §1
Assay [16] deals with Staphylococcus aureus. The assay can be described thus: Antimicrobial activity against hospital-acquired pbp3/4-deficient Staphylococcus aureus COL serotype USA500 by microdilution method. Format: functional. Summed up:
as §1

Assay [17] in a line: Antimicrobial activity against wild type hospital-acquired methicillin-resistant Staphylococcus aureus N315 serotype USA100 by microdilution method. It counts as functional, Staphylococcus aureus subsp. aureus N315. Summed up: as §1
Assay [18] can be described thus: Antimicrobial activity against hospital-acquired pbp4-deficient Staphylococcus aureus N315 serotype USA100 by microdilution method. It counts as functional, Staphylococcus aureus subsp. aureus N315. Summed up: as §2
The nature of assay [19]: Antimicrobial activity against wild type hospital-acquired methicillin-resistant vancomycin-intermediate Staphylococcus aureus Mu50 serotype USA100 by microdilution method. It counts as functional, Staphylococcus aureus subsp. aureus Mu50. The procedure, abridged:
as §1

A short description of assay [20]: Antimicrobial activity against hospital-acquired pbp4-deficient Staphylococcus aureus Mu50 serotype USA100 by microdilution method. It counts as functional, Staphylococcus aureus subsp. aureus Mu50. The procedure, abridged: as §1
The subject of assay [21] is Staphylococcus aureus. The assay is described as follows: Antimicrobial activity against wild type community-acquired methicillin-resistant Staphylococcus aureus MW2 (USA400) after 48 hrs by microdilution method. Format: functional.
The subject of assay [22] is Staphylococcus aureus. The assay is described as follows: Antimicrobial activity against wild type community-acquired methicillin-resistant Staphylococcus aureus USA300 after 48 hrs by microdilution method. Format: functional. To be noted: USA300, 48 h.
Assay [23] relates to Staphylococcus aureus. The assay can be described thus: Antimicrobial activity against wild type hospital-acquired methicillin-resistant Staphylococcus aureus COL after 48 hrs by microdilution method. Format: functional.
For assay [24], the system named is Staphylococcus aureus. The assay is described as follows: Antimicrobial activity against wild type hospital-acquired methicillin-resistant Staphylococcus aureus 252 after 48 hrs by microdilution method. To be noted: Staphylococcus aureus, 252, 48 h. Format: functional.
In assay [25] the test system is Staphylococcus aureus. The assay can be described thus: Antimicrobial activity against wild type hospital-acquired methicillin-resistant vancomycin-intermediate Staphylococcus aureus Mu50 after 48 hrs by microdilution method. Format: functional. To be noted: Mu50, 48 h.
Assay [26] deals with Staphylococcus aureus. The assay can be described thus: Antimicrobial activity against community-acquired pbp4-deficient Staphylococcus aureus MW2 serotype USA400 by microdilution method relative to wild type. Format: functional. The procedure, abridged: (§3)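 Broth microdilution MIC per CLSI, inoculum 5 x 10^5 CFU/ml, inoculum confirmed by plating serial dilutions. Three independent clones tested per mutant, each in triplicate. Reported value is the median of at least three independent experiments. MBC obtained by plating clear wells onto drug-free tryptic soy agar, incubated 37°C for 24 and 48 h.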

For assay [27], the system named is Staphylococcus aureus. The assay can be described thus: Antimicrobial activity against community-acquired pbp4-deficient Staphylococcus aureus USA300 by microdilution method relative to wild type. It counts as functional. The procedure, abridged: as §3

For the compound `CO[C@@]1(NC(=O)Cc2cccs2)C(=O)N2C(C(=O)O)=C(COC(N)=O)CS[C@@H]21` [CEFOXITIN], the minimum inhibitory concentration (MIC) against Staphylococcus aureus [1] worked out at 64 µg/mL (≈ 150 µM); against Staphylococcus aureus [2], 64 µg/mL (≈ 150 µM); against Staphylococcus aureus [3], 64 µg/mL (≈ 150 µM); in the assay with Staphylococcus aureus [4], 64 µg/mL (≈ 150 µM); against Staphylococcus aureus [5], 64 µg/mL (≈ 150 µM); against Staphylococcus aureus [6], 16 µg/mL (≈ 37.4 µM). Also, the MIC in the assay with Staphylococcus aureus [7] was found to be 32 µg/mL (≈ 74.9 µM); against Staphylococcus aureus [8], 16 µg/mL (≈ 37.4 µM); against Staphylococcus aureus [9], 32 µg/mL (≈ 74.9 µM); in the assay on Staphylococcus aureus [10], 64 µg/mL (≈ 150 µM); against Staphylococcus aureus [11], 64 µg/mL (≈ 150 µM); with Staphylococcus aureus [12] it was 64 µg/mL (≈ 150 µM). Besides, the MIC amounted to 128 µg/mL (≈ 299 µM) against Staphylococcus aureus [13]; 128 µg/mL (≈ 299 µM) with Staphylococcus aureus [14]; 128 µg/mL (≈ 299 µM) in the assay with Staphylococcus aureus [15]; 128 µg/mL (≈ 299 µM) in the assay on Staphylococcus aureus [16]; 64 µg/mL (≈ 150 µM) in [17]; 64 µg/mL (≈ 150 µM) in assay [18]. Moreover, the minimum inhibitory concentration (MIC) in [19] and in assay [20] was 256 µg/mL (≈ 599 µM) in each case. For the same compound, the MBC in the assay on Staphylococcus aureus [21], against Staphylococcus aureus [22], in the assay on Staphylococcus aureus [23], in the assay with Staphylococcus aureus [24] and against Staphylococcus aureus [25] was more than 256 µg/mL throughout.

Turning to `CCOc1ccc2ccccc2c1C(=O)N[C@@H]1C(=O)N2[C@@H]1SC(C)(C)[C@@H]2C(=O)O` [NAFCILLIN], the minimum inhibitory concentration (MIC) in the assay on Staphylococcus aureus [1] came to 16 µg/mL (≈ 38.6 µM); against Staphylococcus aureus [2], 16 µg/mL (≈ 38.6 µM); in the assay with Staphylococcus aureus [3], 1 µg/mL (≈ 2.41 µM); against Staphylococcus aureus [4], 1 µg/mL (≈ 2.41 µM); against Staphylococcus aureus [5], 16 µg/mL (≈ 38.6 µM); in the assay on Staphylococcus aureus [6] it was 16 µg/mL (≈ 38.6 µM). Also, the MIC against Staphylococcus aureus [7] came out at 16 µg/mL (≈ 38.6 µM); with Staphylococcus aureus [8], 1 µg/mL (≈ 2.41 µM); against Staphylococcus aureus [9], 1 µg/mL (≈ 2.41 µM); against Staphylococcus aureus [10] it was 16 µg/mL (≈ 38.6 µM); against Staphylococcus aureus [11], 1 µg/mL (≈ 2.41 µM); in the assay with Staphylococcus aureus [12], 16 µg/mL (≈ 38.6 µM). Further, the MIC (against Staphylococcus aureus [13]; in the assay with Staphylococcus aureus [14]; with Staphylococcus aureus [15]; with Staphylococcus aureus [16]; in assay [17]; in assay [18]) was 64 µg/mL (≈ 154 µM) throughout. For the same compound, the MIC in assay [19] and in assay [20] was 256 µg/mL (≈ 618 µM) each time. Further, the “fold change (FC)” value in the assay on Staphylococcus aureus [26] and in the assay with Staphylococcus aureus [27] was 16 each time.

As for `Cc1onc(-c2ccccc2)c1C(=O)N[C@@H]1C(=O)N2[C@@H]1SC(C)(C)[C@@H]2C(=O)O` [OXACILLIN], the minimal inhibitory concentration (MIC) was found to be 64 µg/mL (≈ 159 µM) with Staphylococcus aureus [2]; 4 µg/mL (≈ 9.96 µM) in the assay with Staphylococcus aureus [3]; 4 µg/mL (≈ 9.96 µM) with Staphylococcus aureus [4]; 64 µg/mL (≈ 159 µM) in the assay with Staphylococcus aureus [5]; 2 µg/mL (≈ 4.98 µM) against Staphylococcus aureus [8]; 1 µg/mL (≈ 2.49 µM) against Staphylococcus aureus [9]. The MIC against Staphylococcus aureus [10] was 64 µg/mL (≈ 159 µM); against Staphylococcus aureus [11], 4 µg/mL (≈ 9.96 µM); in the assay with Staphylococcus aureus [12] it was 64 µg/mL (≈ 159 µM); with Staphylococcus aureus [13], 64 µg/mL (≈ 159 µM); against Staphylococcus aureus [14], 256 µg/mL (≈ 638 µM); in the assay on Staphylococcus aureus [15], 256 µg/mL (≈ 638 µM). Further, the minimum inhibitory concentration (MIC) (in the assay on Staphylococcus aureus [16]; in [17]; in assay [19]; in [20]) was 256 µg/mL (≈ 638 µM) in each case. Further, in the assay with Staphylococcus aureus [27], the “fold change (FC)” value worked out at 16. In addition, the MBC with Staphylococcus aureus [21] is 256 µg/mL (≈ 638 µM); against Staphylococcus aureus [22] it was 256 µg/mL (≈ 638 µM); with Staphylococcus aureus [23], more than 256 µg/mL; in the assay with Staphylococcus aureus [24], more than 256 µg/mL; in the assay on Staphylococcus aureus [25], more than 256 µg/mL.

The term MIC denotes the lowest concentration that inhibits growth of the organism. A word on the MBC: it is the lowest tested concentration that kills the bacteria rather than only halting them.
